The source of these data is ChEMBL document CHEMBL3877303 (J Med Chem, 2017).

Activity calls are given as the source filed them. No cut-off for these calls is given here.

The nature of data set [1]: Cell cycle arrest in human GISTT1 cells assessed as accumulation at G0/G1 phase at 0.3 uM after 24 hrs by propidium iodide/RNase staining based flow cytometry. The format is functional. In short, it runs like this:
(§1)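 Cells were exposed to serially diluted compound, then fixed in cold 70% ethanol overnight at -20 °C. They were stained with PI/RNase buffer for DNA-content cell-cycle analysis.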
Background: Flow cytometry measures light scatter and fluorescence of single cells or particles in a stream.

Data set [2] addresses Epithelial discoidin domain-containing receptor 1 (Homo sapiens, UniProt Q08345). Particulars: BaF3.
Data set [3] in a line: Anticancer activity against human GISTT1 cells xenografted in nu/nu mouse assessed as tumor growth inhibition at 100 mg/kg, po administered daily via oral gavage measured 21 days post compound treatment relative to vehicle-treated control. To be noted: 504 h, read-out: GI. On the technique in general: A xenograft is tissue or cells of one species grown in another, often human tumour cells in immunodeficient mice.

The test system of another data set is MEG-01. As to the kind of experiment: Induction of apoptosis in human MEG01 cells assessed as cleavage of PARP at 0.1 to 3 uM by Western blot analysis. The format is functional, cell-based. In short, it runs like this: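 Cells were treated with DMSO or serially diluted compound for the indicated periods. They were washed in ice-cold PBS and lysed in RIPA buffer with protease/phosphatase inhibitors, and protein was quantified by BCA. Lysates were resolved by SDS-PAGE, transferred to PVDF and blocked in 5% milk/TBST. Blots were probed for PARP and caspase-3, with β-actin as loading control, and detected by ECL.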

The target of data set [4] is T1, Mast/stem cell growth factor receptor Kit (Homo sapiens, UniProt P10721). As to the kind of experiment: Inhibition of c-KIT autophosphorylation at Y719 in human GIST882 cells at 0.01 to 3 uM measured after 2 hrs by immunoblotting. In kind it is cell-based. In a few lines: (§2)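 After an ice-cold PBS wash, cells were lysed in RIPA buffer (50 mM Tris pH 8.0) with protease and phosphatase inhibitors, and protein was quantified by BCA. Lysates were run on SDS-PAGE, transferred to PVDF and blocked in 5% milk/TBST. Phospho- and total proteins were probed by immunoblot with ECL detection; β-actin served as loading control.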
T1 sequence (P10721 whole entry): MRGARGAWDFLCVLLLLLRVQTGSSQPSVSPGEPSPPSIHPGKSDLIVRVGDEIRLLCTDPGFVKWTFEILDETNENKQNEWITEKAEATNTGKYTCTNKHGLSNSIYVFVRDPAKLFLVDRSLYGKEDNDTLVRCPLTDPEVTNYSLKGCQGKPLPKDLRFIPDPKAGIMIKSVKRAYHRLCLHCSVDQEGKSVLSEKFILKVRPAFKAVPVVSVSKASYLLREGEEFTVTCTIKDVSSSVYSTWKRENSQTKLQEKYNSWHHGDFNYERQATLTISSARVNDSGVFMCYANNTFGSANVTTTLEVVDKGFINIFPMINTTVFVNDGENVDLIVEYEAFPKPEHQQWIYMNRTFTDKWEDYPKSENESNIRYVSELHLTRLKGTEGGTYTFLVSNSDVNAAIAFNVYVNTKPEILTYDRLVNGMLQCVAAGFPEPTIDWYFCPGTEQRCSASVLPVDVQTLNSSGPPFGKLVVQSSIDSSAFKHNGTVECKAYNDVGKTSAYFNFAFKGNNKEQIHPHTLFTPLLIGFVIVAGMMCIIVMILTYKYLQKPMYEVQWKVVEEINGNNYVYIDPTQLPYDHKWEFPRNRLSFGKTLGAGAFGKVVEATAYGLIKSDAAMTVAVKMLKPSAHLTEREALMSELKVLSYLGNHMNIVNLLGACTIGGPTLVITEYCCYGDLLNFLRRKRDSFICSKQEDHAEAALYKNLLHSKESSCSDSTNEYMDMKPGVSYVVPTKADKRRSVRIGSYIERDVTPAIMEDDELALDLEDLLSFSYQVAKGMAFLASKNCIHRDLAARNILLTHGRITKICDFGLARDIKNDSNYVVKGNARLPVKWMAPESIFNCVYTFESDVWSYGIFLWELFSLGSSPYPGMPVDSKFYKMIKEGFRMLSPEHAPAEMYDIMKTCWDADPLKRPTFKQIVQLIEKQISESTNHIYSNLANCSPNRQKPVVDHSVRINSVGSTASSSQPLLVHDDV
A general note: A western blot detects proteins with antibodies after separation by electrophoresis.

The target in data set [5] is T1, Mast/stem cell growth factor receptor Kit. As to the kind of experiment: Inhibition of c-KIT autophosphorylation at Y719 in human GISTT1 cells at 0.03 to 10 uM measured after 2 hrs by immunoblotting. The format is cell-based. In a few lines: as §2
The nature of data set [6]: Cmax in Sprague-Dawley rat at 10 mg/kg, po. In kind it is ADME, organism-based. Further details: dose 10 mg/kg, route oral. Particulars: in vivo. In short, it runs like this: (§3)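 Male Sprague-Dawley rats aged six to eight weeks were fasted overnight and then dosed iv or orally. Blood (~0.2 mL) was drawn from the jugular vein into heparin and kept on ice. Sampling was at 1 min to 8 h for iv and 5 min to 24 h for oral. Plasma was separated by centrifugation at 2-8 °C and stored at -80 °C until analysis.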

A short description of data set [7]: Antiproliferative activity against human K562 cells measured after 72 hrs by CellTiter-Glo or CCK8 assay. In kind it is functional. Particulars: K562, 72 h.
The target of data set [8] is Tyrosine-protein kinase Lck (Homo sapiens, UniProt P06239). As to the kind of experiment: Inhibition of recombinant C-terminal His-tagged human LCK cytoplasmic domain expressed in baculovirus expression system assessed as residual activity at 1 uM measured after 1 hr by FRET based Z'Lyte assay relative to control.
Tyrosine-protein kinase Lck, sequence (P06239 2-509 limits assumed): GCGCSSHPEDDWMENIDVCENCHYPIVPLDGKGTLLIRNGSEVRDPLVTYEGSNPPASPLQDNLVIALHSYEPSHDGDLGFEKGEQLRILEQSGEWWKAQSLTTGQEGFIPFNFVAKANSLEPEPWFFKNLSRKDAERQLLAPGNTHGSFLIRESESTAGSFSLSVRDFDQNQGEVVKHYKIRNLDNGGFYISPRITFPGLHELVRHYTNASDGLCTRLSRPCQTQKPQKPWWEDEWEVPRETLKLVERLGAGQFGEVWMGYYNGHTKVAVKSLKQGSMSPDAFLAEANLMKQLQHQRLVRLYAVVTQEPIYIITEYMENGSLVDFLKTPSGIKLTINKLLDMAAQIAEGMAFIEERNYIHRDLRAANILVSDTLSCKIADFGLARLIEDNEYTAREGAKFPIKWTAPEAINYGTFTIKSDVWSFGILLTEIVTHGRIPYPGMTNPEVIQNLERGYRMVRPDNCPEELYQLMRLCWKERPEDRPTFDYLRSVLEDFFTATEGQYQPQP
Data set [9] relates to BaF3. Briefly: Inhibition of BCR/ABL p210 fusion protein T315I mutant (unknown origin) expressed in BAF3 cells assessed as growth inhibition measured after 72 hrs by CellTiter-Glo or CCK8 assay. In kind it is cell-based. Particulars: Homo sapiens. In a few lines:
(§4)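 BaF3 lines were made by retroviral transduction with kinase-fusion MSCV vectors packaged in HEK293T cells. Cells were selected with puromycin for 48 h, then selected again without IL-3 so growth depends on the introduced kinase. […] They were seeded at 1 to 2.5×10^4 cells/mL with compound dilutions and incubated 72 h. Viability was read by CellTiter-Glo luminescence or CCK-8 absorbance (450/655 nm), normalized to DMSO control; GI50 was curve-fitted from triplicate tests.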

Data set [10] concerns Mast/stem cell growth factor receptor Kit (Homo sapiens), P10721 [D816V]. As to the kind of experiment: Inhibition of Tel-fused c-KIT D816V mutant (unknown origin) expressed in BAF3 cells assessed as growth inhibition measured after 72 hrs by CellTiter-Glo or CCK8 assay. In kind it is cell-based. In a few lines:
as §4

Data set [11] can be described thus: Half life in Sprague-Dawley rat at 1 mg/kg, iv. In kind it is ADME, organism-based. To be noted: in vivo. In short, it runs like this:
as §3

The next data set concerns K562. Briefly: Anticancer activity against human K562 cells xenografted in nu/nu mouse assessed as reduction in tumor progression administered daily via oral gavage measured 28 days post compound treatment. In kind it is functional, cell-based. In short, it runs like this: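 Female nu/nu mice received ten million K562 cells subcutaneously in the right flank, in PBS mixed 1:1 with Matrigel. Daily oral gavage began at 200-400 mm³ tumor size, with 4 or 5 mice per group. Dosing was 25, 50 or 100 mg/kg/d or vehicle (0.5% methylcellulose/0.4% Tween80) for 28 days. Body weight and tumor size were normalized to initial values, and final tumor weight was recorded. Data are mean ± SEM.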

The target of data set [12] is T1, Mast/stem cell growth factor receptor Kit. Briefly: Inhibition of c-KIT mediated signaling pathways assessed as reduction in S6K phosphorylation at T389 in human GISTT1 cells at 0.03 to 10 uM measured after 2 hrs by immunoblotting. In kind it is cell-based. In short, it runs like this: as §2
Data set [13] in a line: Cell cycle arrest in human KU812 cells assessed as accumulation at G0/G1 phase at 0.3 uM after 12 hrs by propidium iodide/RNase staining based flow cytometry. In kind it is functional. In a few lines:
as §1

The target in data set [14] is T1, Mast/stem cell growth factor receptor Kit. As to the kind of experiment: Inhibition of c-KIT mediated signaling pathways assessed as reduction in STAT3/5 phosphorylation at Y705/Y694 in human GIST882 cells at 0.03 to 10 uM measured after 2 hrs by immunoblotting. The format is cell-based. In a few lines: as §2
For data set [15], the system named is Mast/stem cell growth factor receptor Kit (Homo sapiens), P10721 [V559D,T670I]. As to the kind of experiment: Inhibition of Tel-fused c-KIT T670I/V559D double mutant (unknown origin) expressed in BAF3 cells assessed as growth inhibition measured after 72 hrs by CellTiter-Glo or CCK8 assay. The format is cell-based. In a few lines: as §4
Mast/stem cell growth factor receptor Kit (Homo sapiens), P10721 [V559D,T670I], sequence (P10721 whole entry V559D/T670I, the tested form may be a part): as the sequence (P10721 whole entry) above, with V559D, T670I counted along it
Data set [16] has as its system BaF3. Briefly: Inhibition of BCR/ABL p210 fusion protein F317I mutant (unknown origin) expressed in BAF3 cells assessed as growth inhibition measured after 72 hrs by CellTiter-Glo or CCK8 assay. The format is cell-based. Particulars: Homo sapiens. In short, it runs like this: as §4
Data set [17] concerns the target T1, Mast/stem cell growth factor receptor Kit. To be noted: GISTT1, 1 uM.
For data set [18] the target is unchanged. To be noted: 1 uM.
A short description of data set [19]: Cell cycle arrest in human GIST882 cells assessed as accumulation at G0/G1 phase at 1 uM after 48 hrs by propidium iodide/RNase staining based flow cytometry. In kind it is functional. In short, it runs like this: as §1

Epithelial discoidin domain-containing receptor 1, sequence (Q08345 whole entry, the tested form may be a part): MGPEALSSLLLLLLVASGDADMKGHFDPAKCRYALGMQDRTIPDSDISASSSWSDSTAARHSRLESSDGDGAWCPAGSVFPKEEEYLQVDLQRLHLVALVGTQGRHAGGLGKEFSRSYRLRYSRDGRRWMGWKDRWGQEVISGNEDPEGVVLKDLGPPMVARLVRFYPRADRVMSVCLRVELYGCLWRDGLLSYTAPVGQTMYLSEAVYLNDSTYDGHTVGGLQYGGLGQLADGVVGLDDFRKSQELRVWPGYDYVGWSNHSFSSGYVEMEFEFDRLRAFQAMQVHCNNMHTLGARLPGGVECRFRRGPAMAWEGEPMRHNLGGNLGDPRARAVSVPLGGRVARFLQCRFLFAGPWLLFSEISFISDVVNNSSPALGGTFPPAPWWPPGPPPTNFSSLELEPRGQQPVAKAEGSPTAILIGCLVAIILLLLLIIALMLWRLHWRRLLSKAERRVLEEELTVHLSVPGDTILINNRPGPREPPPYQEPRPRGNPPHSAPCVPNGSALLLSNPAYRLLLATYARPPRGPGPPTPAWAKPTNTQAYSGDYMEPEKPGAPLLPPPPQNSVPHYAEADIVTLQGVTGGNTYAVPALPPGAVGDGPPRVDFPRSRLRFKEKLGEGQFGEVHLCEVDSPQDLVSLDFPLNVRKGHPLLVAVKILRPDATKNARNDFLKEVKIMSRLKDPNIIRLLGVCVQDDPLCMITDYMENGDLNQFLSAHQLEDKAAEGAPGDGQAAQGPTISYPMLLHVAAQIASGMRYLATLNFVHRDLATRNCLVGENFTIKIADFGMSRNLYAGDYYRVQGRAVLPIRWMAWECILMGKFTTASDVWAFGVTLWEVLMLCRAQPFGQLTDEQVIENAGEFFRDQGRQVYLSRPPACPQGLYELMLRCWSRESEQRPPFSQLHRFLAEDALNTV
Mast/stem cell growth factor receptor Kit (Homo sapiens), P10721 [D816V], sequence (P10721 whole entry D816V, the tested form may be a part): as the sequence (P10721 whole entry) above, with D816V counted along it

The GI50 is the concentration at which growth is held to half of that of the control. In general, Cmax refers to the maximum level reached in the sampled fluid or tissue. What is called half-life is how long it takes for the measured level to halve. Read a high half-life as slow decline. Consider `Cc1ccc(C(=O)N2CCC(Oc3cc(NC(=O)c4ccc(CN5CCN(C)CC5)c(C(F)(F)F)c4)ccc3C)CC2)cn1`, for which the result (in data set [1]; with MEG-01; in [13]) was Active. For the same compound, the GI50 is 9770 nM in data set [2]; 27 nM in [7]; over 10000 nM in the data set with BaF3 [9]; 5060 nM in data set [10]; 1010 nM in data set [15]; 490 nM with BaF3 [16]. In addition, the inhibition in vivo at 100 mg/kg in data set [3] was found to be 46.5%. The inhibition result in data set [4], in [5], in [12] and in data set [14] was “Active” throughout. Moreover, the Cmax in data set [6] was found to be 223 ng/mL. In addition, in data set [8], the Activity was 0.55%. For the same compound, the half-life in data set [11] is 2.47 h. The TGI entry with K562 is “Dose-dependent effect”.

With `Cc1ccc(NC(=O)c2ccc(CN3CCN(C)CC3)cc2)cc1Nc1nccc(-c2cccnc2)n1` [IMATINIB], the inhibition entry in [17] and in data set [18] was “Active” throughout. The outcome in [19] was Active.
